Activity calls are given as the source filed them. The calls are words filed in the database; no cut-off is given here.
Legend:
[1] = target: T1, Mitogen-activated protein kinase 13 (Homo sapiens) (UniProt O15264); test: Binding affinity p38delta
T1 sequence (whole entry): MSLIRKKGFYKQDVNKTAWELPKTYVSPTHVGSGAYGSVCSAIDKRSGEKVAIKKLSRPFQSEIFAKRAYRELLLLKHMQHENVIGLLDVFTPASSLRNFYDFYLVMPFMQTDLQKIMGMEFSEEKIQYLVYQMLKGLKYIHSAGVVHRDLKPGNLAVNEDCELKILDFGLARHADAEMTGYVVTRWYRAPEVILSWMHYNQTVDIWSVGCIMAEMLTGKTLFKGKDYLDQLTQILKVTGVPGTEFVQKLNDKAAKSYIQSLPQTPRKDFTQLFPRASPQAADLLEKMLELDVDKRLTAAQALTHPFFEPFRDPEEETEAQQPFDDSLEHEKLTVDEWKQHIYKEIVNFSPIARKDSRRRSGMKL

Neutrophil [2] = test: Cytotoxicity against human neutrophils assessed as viable cells after 2 hrs; type: functional; design: concentration or dose not given beside the values
Procedure, shortened: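 Human neutrophils (2 × 10⁶/mL) from healthy donors were incubated 2 h at 37 °C under CO₂ in HBSS:PBS (3:1) with 1 mg/mL BSA, with compounds. Membrane integrity was read by fluorescein diacetate/ethidium bromide staining for 10 min at room temperature, under UV dark-field microscopy. Green cells were scored viable; red nuclei were scored necrotic.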

[3] = target: Tyrosine-protein kinase HCK (Homo sapiens) (UniProt P08631); test: Binding affinity to Hck
Chain of Tyrosine-protein kinase HCK (Homo sapiens) (P08631 2-526 limits assumed): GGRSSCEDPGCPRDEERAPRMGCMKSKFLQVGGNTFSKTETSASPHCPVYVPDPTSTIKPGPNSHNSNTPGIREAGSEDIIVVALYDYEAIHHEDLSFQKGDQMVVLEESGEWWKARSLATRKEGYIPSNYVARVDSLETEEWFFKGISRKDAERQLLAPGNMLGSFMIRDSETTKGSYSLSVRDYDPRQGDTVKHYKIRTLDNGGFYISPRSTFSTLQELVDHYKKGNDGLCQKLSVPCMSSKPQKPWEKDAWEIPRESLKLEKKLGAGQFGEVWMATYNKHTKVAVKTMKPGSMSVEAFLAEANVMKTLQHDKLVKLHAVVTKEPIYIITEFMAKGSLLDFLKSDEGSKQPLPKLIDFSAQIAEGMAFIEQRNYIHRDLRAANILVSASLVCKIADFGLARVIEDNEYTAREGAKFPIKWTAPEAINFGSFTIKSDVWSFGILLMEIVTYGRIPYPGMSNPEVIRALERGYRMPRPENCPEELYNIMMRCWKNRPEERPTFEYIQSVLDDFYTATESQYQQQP

[4] = target: T2, Mitogen-activated protein kinase 12 (Homo sapiens) (UniProt P53778); test: Binding affinity to p38-gamma
T2 sequence (whole entry): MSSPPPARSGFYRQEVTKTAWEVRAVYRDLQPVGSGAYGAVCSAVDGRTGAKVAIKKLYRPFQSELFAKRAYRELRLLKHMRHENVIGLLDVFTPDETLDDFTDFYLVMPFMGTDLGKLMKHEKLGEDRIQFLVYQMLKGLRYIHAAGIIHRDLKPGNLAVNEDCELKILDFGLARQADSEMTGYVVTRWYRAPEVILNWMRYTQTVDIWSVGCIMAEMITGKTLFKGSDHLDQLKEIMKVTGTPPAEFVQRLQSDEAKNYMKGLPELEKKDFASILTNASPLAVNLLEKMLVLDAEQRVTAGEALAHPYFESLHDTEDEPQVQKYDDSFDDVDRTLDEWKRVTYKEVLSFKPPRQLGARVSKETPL

Neutrophil [5] = test: Reduction of IL8-stimulated F-actin polymerization in human neutrophils; type: functional; design: scale not given: the % may be the effect or the level left
Procedure, shortened: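 Donor neutrophils were incubated ± compound, washed three times, then stimulated 30 min with medium or 100 nM IL8. Cytospins were stained with Alexa Fluor 488-phalloidin and examined by fluorescence microscopy. Mean fluorescence density came from linear per-cell measurement across ≥5 random fields per slide, in duplicate, ≥3 experiments. Values were given as area percentage, mean ± SD.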

[6] = target: Tyrosine-protein kinase Fgr (Homo sapiens) (UniProt P09769); test: Binding affinity to Fgr
Chain of Tyrosine-protein kinase Fgr (Homo sapiens) (P09769 2-529 limits assumed): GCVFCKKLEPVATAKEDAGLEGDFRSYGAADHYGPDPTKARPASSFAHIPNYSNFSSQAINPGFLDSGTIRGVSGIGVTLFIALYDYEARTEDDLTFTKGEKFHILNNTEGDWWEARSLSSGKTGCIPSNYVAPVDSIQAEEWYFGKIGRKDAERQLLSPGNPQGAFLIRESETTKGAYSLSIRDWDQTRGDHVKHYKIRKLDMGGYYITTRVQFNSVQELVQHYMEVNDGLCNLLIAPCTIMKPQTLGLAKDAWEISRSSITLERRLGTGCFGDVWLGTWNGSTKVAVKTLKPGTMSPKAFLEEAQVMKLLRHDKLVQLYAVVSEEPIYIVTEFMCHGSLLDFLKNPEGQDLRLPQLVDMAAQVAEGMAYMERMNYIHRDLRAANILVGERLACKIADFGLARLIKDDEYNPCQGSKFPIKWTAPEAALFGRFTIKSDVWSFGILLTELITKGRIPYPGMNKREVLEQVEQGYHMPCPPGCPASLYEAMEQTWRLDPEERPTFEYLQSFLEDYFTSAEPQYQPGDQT

[7] = target: Mitogen-activated protein kinase 14 (Homo sapiens) (UniProt Q16539); test: Binding affinity to p38alpha
Chain of Mitogen-activated protein kinase 14 (Homo sapiens) (Q16539 whole entry): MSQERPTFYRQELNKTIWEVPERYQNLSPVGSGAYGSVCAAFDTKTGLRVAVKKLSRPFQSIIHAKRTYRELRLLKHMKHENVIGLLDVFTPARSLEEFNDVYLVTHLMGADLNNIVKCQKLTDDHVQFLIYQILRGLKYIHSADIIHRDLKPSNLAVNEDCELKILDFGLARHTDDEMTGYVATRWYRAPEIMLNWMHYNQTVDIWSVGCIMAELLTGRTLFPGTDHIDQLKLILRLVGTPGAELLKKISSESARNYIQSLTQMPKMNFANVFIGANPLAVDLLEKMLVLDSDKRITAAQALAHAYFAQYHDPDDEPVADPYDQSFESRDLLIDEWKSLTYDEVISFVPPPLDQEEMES

[8] = target: Mitogen-activated protein kinase 1 (Homo sapiens) (UniProt P28482); test: Binding affinity to ERK2
Chain of Mitogen-activated protein kinase 1 (Homo sapiens) (P28482 whole entry): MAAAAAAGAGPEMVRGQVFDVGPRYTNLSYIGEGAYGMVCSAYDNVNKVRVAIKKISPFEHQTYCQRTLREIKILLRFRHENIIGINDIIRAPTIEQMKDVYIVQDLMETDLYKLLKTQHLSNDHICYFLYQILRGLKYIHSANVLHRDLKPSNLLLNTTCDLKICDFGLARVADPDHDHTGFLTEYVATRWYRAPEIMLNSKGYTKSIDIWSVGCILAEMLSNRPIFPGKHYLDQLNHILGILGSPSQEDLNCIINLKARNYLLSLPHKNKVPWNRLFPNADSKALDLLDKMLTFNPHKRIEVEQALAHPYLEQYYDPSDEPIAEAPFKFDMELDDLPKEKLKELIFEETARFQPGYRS

[9] = target: T3, C-C chemokine receptor type 3 (Homo sapiens) (UniProt P51677); test: Binding affinity to CCR3
T3 sequence (whole entry): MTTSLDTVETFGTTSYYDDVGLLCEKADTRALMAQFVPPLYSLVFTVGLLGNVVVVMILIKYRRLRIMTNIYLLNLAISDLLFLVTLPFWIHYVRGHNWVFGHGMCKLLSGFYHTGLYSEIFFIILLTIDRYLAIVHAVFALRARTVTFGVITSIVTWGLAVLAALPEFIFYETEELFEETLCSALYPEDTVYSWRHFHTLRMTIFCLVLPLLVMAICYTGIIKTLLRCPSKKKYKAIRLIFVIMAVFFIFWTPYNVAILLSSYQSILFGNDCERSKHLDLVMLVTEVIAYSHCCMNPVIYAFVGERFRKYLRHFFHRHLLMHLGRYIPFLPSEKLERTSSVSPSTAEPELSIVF

Neutrophil [10] = test: Inhibition of fMLP-induced neutrophil chemotaxis after 45 mins by Boyden chamber assay; type: functional, cell-based; conditions: Homo sapiens
Procedure, shortened: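 Leading-front Boyden assay with donor neutrophils. Cells were preincubated 15 min at room temperature ± compound. Then 4 × 10⁵ cells were placed above a 3 µm cellulose ester filter, with IL8 or fMLP below. After 45 min at 37 °C, filters were hematoxylin-stained and the leading-front distance was read at ×400, 5 fields per filter, in duplicate. Net migration = stimulated minus spontaneous. IC₅₀ came from nonlinear regression, ≥3 experiments.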

[11] = target: Mitogen-activated protein kinase 11 (Homo sapiens) (UniProt Q15759); test: Binding affinity to p38beta2
Chain of Mitogen-activated protein kinase 11 (Homo sapiens) (Q15759 whole entry): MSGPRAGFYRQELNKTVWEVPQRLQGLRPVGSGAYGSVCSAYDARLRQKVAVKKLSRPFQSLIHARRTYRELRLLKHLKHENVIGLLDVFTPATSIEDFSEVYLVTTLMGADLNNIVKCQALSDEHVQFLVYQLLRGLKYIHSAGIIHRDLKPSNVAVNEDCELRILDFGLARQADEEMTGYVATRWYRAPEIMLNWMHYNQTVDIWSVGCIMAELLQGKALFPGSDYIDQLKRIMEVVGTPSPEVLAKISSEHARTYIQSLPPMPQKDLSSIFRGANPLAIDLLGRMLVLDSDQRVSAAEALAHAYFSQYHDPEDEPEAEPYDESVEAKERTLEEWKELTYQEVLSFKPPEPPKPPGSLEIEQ

[12] = target: RAC-alpha serine/threonine-protein kinase (Homo sapiens) (UniProt P31749); test: Binding affinity to Akt1
Chain of RAC-alpha serine/threonine-protein kinase (Homo sapiens) (P31749 whole entry): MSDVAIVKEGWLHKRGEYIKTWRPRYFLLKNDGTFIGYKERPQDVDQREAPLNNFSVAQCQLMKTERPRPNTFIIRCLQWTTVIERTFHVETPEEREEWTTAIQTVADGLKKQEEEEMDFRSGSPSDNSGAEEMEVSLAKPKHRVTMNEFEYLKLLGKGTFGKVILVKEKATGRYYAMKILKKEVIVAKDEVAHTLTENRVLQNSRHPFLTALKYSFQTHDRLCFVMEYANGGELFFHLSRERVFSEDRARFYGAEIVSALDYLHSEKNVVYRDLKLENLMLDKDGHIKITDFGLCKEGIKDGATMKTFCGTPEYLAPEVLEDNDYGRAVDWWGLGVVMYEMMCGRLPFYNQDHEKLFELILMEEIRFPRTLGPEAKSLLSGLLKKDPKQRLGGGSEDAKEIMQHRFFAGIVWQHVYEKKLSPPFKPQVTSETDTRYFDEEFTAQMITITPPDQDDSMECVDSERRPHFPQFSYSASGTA

[13] = target: T4, C-C chemokine receptor type 1 (Homo sapiens) (UniProt P32246); test: Binding affinity to CCR1
T4 sequence (whole entry): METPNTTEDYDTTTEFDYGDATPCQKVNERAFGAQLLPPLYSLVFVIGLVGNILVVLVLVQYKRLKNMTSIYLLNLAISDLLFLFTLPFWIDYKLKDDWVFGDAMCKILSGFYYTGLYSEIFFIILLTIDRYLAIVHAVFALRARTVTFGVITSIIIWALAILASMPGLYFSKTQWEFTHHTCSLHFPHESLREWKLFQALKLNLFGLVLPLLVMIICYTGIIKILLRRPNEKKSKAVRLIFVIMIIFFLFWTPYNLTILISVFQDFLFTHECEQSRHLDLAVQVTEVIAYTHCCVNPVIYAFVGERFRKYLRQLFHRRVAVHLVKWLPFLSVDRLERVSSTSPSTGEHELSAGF

[14] = target: Mitogen-activated protein kinase 3 (Homo sapiens) (UniProt P27361); test: Binding affinity to ERK1
Chain of Mitogen-activated protein kinase 3 (Homo sapiens) (P27361 whole entry): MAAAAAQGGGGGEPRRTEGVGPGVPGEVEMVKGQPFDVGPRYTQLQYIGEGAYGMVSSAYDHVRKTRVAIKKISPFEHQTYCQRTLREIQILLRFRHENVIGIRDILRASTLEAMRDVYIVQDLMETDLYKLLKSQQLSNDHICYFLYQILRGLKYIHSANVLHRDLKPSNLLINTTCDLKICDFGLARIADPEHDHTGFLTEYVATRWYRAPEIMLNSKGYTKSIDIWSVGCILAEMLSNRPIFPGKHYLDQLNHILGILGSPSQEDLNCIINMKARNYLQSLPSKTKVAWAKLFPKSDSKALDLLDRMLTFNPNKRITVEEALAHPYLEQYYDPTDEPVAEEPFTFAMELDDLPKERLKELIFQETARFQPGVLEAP

[15] = target: C-C chemokine receptor type 2 (Homo sapiens) (UniProt P41597); test: Binding affinity to CCR2
Chain of C-C chemokine receptor type 2 (Homo sapiens) (P41597 whole entry, looked up): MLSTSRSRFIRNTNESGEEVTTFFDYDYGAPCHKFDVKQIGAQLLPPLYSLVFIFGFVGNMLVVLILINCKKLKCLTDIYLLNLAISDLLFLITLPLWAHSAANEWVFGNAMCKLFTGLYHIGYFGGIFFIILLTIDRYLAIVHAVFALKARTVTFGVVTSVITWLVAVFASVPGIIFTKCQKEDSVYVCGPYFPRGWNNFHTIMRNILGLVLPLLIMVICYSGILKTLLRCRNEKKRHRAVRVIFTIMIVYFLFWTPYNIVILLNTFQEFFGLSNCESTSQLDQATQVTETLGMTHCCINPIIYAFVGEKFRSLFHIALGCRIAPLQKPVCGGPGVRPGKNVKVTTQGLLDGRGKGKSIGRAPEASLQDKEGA

[16] = target: T5, C-X-C chemokine receptor type 1 (Homo sapiens) (UniProt P25024); test: Binding affinity to CXCR1
T5 sequence (whole entry): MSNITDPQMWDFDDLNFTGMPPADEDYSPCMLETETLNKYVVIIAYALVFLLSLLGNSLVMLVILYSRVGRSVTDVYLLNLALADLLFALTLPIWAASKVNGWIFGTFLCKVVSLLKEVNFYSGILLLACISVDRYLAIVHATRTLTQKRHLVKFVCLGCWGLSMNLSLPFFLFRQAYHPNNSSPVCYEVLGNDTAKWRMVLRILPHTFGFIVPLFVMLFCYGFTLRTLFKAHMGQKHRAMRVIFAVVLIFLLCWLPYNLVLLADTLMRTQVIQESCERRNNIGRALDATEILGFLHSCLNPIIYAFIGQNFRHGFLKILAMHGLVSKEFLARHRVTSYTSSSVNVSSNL

[17] = target: Mitogen-activated protein kinase 8 (Homo sapiens) (UniProt P45983); test: Binding affinity to JNK1
Chain of Mitogen-activated protein kinase 8 (Homo sapiens) (P45983 whole entry): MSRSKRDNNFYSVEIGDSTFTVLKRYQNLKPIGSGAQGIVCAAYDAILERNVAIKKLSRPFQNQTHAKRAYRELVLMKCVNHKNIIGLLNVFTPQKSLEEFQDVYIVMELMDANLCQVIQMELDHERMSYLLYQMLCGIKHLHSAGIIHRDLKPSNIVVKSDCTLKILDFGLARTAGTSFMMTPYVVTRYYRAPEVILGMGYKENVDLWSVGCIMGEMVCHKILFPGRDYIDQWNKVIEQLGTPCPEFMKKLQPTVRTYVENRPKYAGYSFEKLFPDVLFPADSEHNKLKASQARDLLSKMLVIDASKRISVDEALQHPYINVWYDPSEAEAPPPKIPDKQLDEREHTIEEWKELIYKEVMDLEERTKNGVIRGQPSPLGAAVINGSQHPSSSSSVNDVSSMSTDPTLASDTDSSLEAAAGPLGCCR

CCOC(=O)c1cnn(CC(O)c2ccccc2)c1NC(=O)NC(C)C (stereo unspecified)
Activity [1]: inactive | Activity (Neutrophil [2]): 90% | Activity [3]: inactive | Activity [4]: inactive | Activity (Neutrophil [5]): 97% | Activity [6]: inactive | Activity [7]: inactive | Activity [8]: inactive | Activity [9]: inactive | Activity (Neutrophil [10]): inactive | Activity [11]: inactive | Activity [12]: inactive | Activity [13]: inactive | Activity [14]: inactive | Activity [15]: inactive | Activity [16]: inactive | Activity [17]: inactive

CCOC(=O)c1cnn(CC(O)c2ccccc2)c1NC(=O)NCc1ccccc1 (stereo unspecified)
Activity [1]: inactive | Activity (Neutrophil [2]): 90% | Activity [3]: inactive | Activity [4]: inactive | Activity (Neutrophil [5]): 69% | Activity [6]: inactive | Activity [7]: inactive | Activity [8]: inactive | Activity [9]: inactive | Activity (Neutrophil [10]): inactive | Activity [11]: inactive | Activity [12]: inactive | Activity [13]: inactive | Activity [14]: inactive | Activity [15]: inactive | Activity [16]: inactive | Activity [17]: inactive

CCOC(=O)c1cnn(CC(O)c2ccccc2)c1NC(=O)Nc1ccccc1 (stereo unspecified)
Activity [1]: inactive | Activity (Neutrophil [2]): 90% | Activity [3]: inactive | Activity [4]: inactive | Activity (Neutrophil [5]): 97% | Activity [6]: inactive | Activity [7]: inactive | Activity [8]: inactive | Activity [9]: inactive | Activity (Neutrophil [10]): inactive | Activity [11]: inactive | Activity [12]: inactive | Activity [13]: inactive | Activity [14]: inactive | Activity [15]: inactive | Activity [16]: inactive | Activity [17]: inactive

— ChEMBL document CHEMBL1146234, “Synthesis and biological evaluation of N-pyrazolyl-N'-alkyl/benzyl/phenylureas: a new class of potent inhibitors of interleukin 8-induced neutrophil chemotaxis” (J Med Chem, 2007)
